We go through ten compounds from publication PMC3700807 (Planta medica, 2011).

Each structure is given as a SMILES string. Converted amounts (≈) assume the structure as drawn.

The conditions of data set [1]: quoted as basis for basifying to pH 11; no reference given; cited from earlier work.
In data set [2] the test system is Plasmodium falciparum W2 (chloroquine-resistant clone). The data set is described as follows: In vitro antiplasmodial assay. Type of data set: cell-based. The following applies: Plasmodium falciparum, W2, read-out: P. falciparum W2 IC50.
Data set [3] concerns Plasmodium falciparum D6 (chloroquine-sensitive clone). The data set is described as follows: In vitro antiplasmodial assay. Type of data set: cell-based. The following applies: Plasmodium falciparum, D6, read-out: P. falciparum D6 IC50.
Data set [4] concerns Leishmania donovani axenic amastigotes. The data set is described as follows: Antileishmanial assay, axenic amastigotes. Type of data set: cell-based. To be noted: for Leishmania donovani Axenic Amastigotes IC50: 37 °C, 72 hours, mean ± S.D. of three observations; for IC90: Leishmania donovani, 72 h, read-out: Leishmania donovani Axenic Amastigotes IC90.
The nature of data set [5]: Cytotoxicity to PMA transformed THP1 cells. Type of data set: cell-based. The following applies: human.
Data set [6] relates to Leishmania donovani promastigotes. The data set is described as follows: Antileishmanial assay, promastigotes. Type of data set: cell-based. To be noted: for Leishmania donovani Promastigotes IC50: 26 °C, 72 hours, mean ± S.D. of three observations; for IC90: Leishmania donovani, 72 h, read-out: Leishmania donovani Promastigotes IC90.
Data set [7] has as its system Cryptococcus neoformans (ATCC 90113). Nature of the data set: Antimicrobial susceptibility assay, C. neoformans. Type of data set: cell-based. To be noted: Cryptococcus neoformans. The method, boiled down: (§1)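 Yeasts were tested by a modified CLSI broth-dilution method, with growth monitored by optical density. Amphotericin B was the drug control in each assay. IC50 (50% inhibition vs controls) was curve-fitted from duplicate readings. MIC is the lowest concentration allowing no detectable growth. For MFC, 5 μL from each clear well was plated on agar and incubated until growth was seen.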

Data set [8] relates to Leishmania donovani amastigotes in THP1 macrophage cultures. Nature of the data set: Antileishmanial macrophage-amastigote assay. Type of data set: cell-based. To be noted: mean ± S.D. of three observations; for IC50: Leishmania donovani, THP-1, read-out: Leishmania donovani Macrophage-Amastigotes IC50, amastigotes in THP1 macrophage cultures.
Data set [9] relates to Candida albicans (ATCC 90028). Nature of the data set: Antimicrobial susceptibility assay, C. albicans. Type of data set: cell-based. To be noted: Candida albicans. The method, boiled down:
as §1

The test system of data set [10] is Aspergillus fumigatus (ATCC 204305). The data set is described as follows: Antimicrobial susceptibility assay, A. fumigatus. Type of data set: cell-based. To be noted: Aspergillus fumigatus. The method, boiled down: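 Broth-dilution susceptibility test in medium with 5% Alamar Blue for growth detection. Amphotericin B was the drug control in each assay. IC50 (50% inhibition vs controls) was curve-fitted from duplicate readings. MIC is the lowest concentration with no detectable growth. For MFC, 5 μL from each clear well was moved to agar and incubated until growth appeared.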

Data set [11] has as its system VERO cells. The following applies: VERO cells cytotoxicity; data reported previously; cited from earlier work.
Data set [12] has as its system Plasmodium falciparum W2 (chloroquine-resistant clone). The following applies: data reported previously; cited from earlier work.
Data set [13] relates to Plasmodium falciparum D6 (chloroquine-sensitive clone). The following applies: data reported previously; cited from earlier work.
For data set [14], the system named is Mycobacterium intracellulare (ATCC 23068). The data set is described as follows: Antimicrobial susceptibility assay, M. intracellulare. Type of data set: cell-based. To be noted: Mycobacterium intracellulare. The method, boiled down:
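Mycobacterium intracellulare (ATCC 23068) was tested by a modified broth susceptibility method, with growth detected in medium containing 5% Alamar Blue. IC50 was fitted against untreated controls from duplicate readings. MIC was taken as the lowest concentration with no detectable growth. For MBC, clear wells were subcultured onto agar and incubated until growth appeared. Ciprofloxacin was included as the drug control in each assay.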

Data set [15] deals with methicillin-resistant S aureus (MRSA, ATCC 33591). The data set is described as follows: Antimicrobial susceptibility assay, MRSA. Type of data set: cell-based, Staphylococcus aureus. To be noted: Staphylococcus aureus, ATCC33591|MRSA. The method, boiled down:
(§2)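 Bacteria were tested by a modified CLSI broth-dilution method, with growth read as optical density. Ciprofloxacin was the drug control in each assay. IC50 (50% inhibition relative to controls) was fitted from duplicate readings. MIC is the lowest concentration with no detectable growth. For MBC, 5 μL from each clear well was transferred to agar and incubated until growth appeared.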

In data set [16] the test system is Staphylococcus aureus (ATCC 29213). The data set is described as follows: Antimicrobial susceptibility assay, S. aureus. The format is cell-based. The following applies: Staphylococcus aureus. The method, boiled down:
as §2

As a reminder, the pKa is the negative logarithm of the acid dissociation constant. `NCCc1c[nH]c2ccccc12` [tryptamine]: in data set [1], the pKa is 10.2.
The term IC50 denotes the point on the concentration scale where inhibition reaches its midpoint. On to `C[C@@H]1CC[C@H]2[C@@H](C)C(=O)O[C@@H]3O[C@@]4(C)CC[C@@H]1[C@]32OO4` [Artemisinin], for which the IC50 in data set [2] is 0.017 mg/L (≈ 0.0602 µM); in data set [3], 0.016 mg/L (≈ 0.0567 µM).
By IC90 is commonly meant the concentration at which the effect reaches the 90% level. For `C[C@@H]1N[C@H](CCCCCCCCCCC2=C[C@@H](CCCCCCCCCC[C@@H]3CC[C@@H](O)[C@H](C)N3)[C@@H]3CCCN3C2)CC[C@H]1O` [Compound 3, prosopilosine], in data set [4], the “Leishmania donovani Axenic Amastigotes IC50” value was 0.98 ± 0.12 mg/L and the IC90 came to 6.49 ± 0.84 mg/L (≈ 10.3 µM). In data set [5], the IC50 was 2.33 ± 0.51 mg/L (≈ 3.7 µM) and the IC90 is 3.89 ± 0.51 mg/L (≈ 6.17 µM). In [6], the “Leishmania donovani Promastigotes IC50” value is 0.17 ± 0.05 mg/L and the IC90 stood at 6.33 ± 1.07 mg/L (≈ 10 µM).
What is called MIC is the lowest concentration found to suppress growth. As to `C[C@@H]1[C@H](O)[C@@H](C)/C=C/C=C/C=C/C=C/C=C/C=C/C=C/[C@H](O[C@@H]2O[C@H](C)[C@@H](O)[C@H](N)[C@@H]2O)C[C@@H]2O[C@](O)(C[C@@H](O)C[C@@H](O)[C@H](O)CC[C@@H](O)C[C@@H](O)CC(=O)O[C@H]1C)C[C@H](O)[C@H]2C(=O)O` [Amphotericin B, reference compound], the concentration for half-maximal inhibition (IC50) in data set [7] (ATCC90113, read-out: C. neoformans IC50) came to 0.32 mg/L (≈ 0.346 µM); in data set [8] it was 0.14 ± 0.02 mg/L (≈ 0.152 µM); in [5] (PMA transformed THP1 cells), 3.34 ± 0.41 mg/L (≈ 3.61 µM); in data set [9] (ATCC90028, read-out: C. albicans IC50), 0.13 mg/L (≈ 0.141 µM); in data set [10] (ATCC204305, read-out: A. fumigatus IC50), 0.72 mg/L (≈ 0.779 µM). The MFC is 1.25 mg/L (≈ 1.35 µM) in [7] (ATCC90113, read-out: C. neoformans MFC); 0.63 mg/L (≈ 0.682 µM) in data set [9] (ATCC90028, read-out: C. albicans MFC); 2.5 mg/L (≈ 2.71 µM) in data set [10] (ATCC204305, read-out: A. fumigatus MFC). Further, the MIC turned out to be 1.25 mg/L (≈ 1.35 µM) in data set [7] (ATCC90113, read-out: C. neoformans MIC) and 1.25 mg/L (≈ 1.35 µM) in data set [10] (ATCC204305, read-out: A. fumigatus MIC). In addition, the figures for the IC90 in data set [4] and in [5] (PMA transformed THP1 cells) were 0.97 ± 0.14 mg/L (≈ 1.05 µM) and 8.05 ± 1.33 mg/L (≈ 8.71 µM), respectively.
For the compound `C[C@H]1N[C@@H](CCCCCCCCCCC2=C[C@@H](CCCCCCCCCC[C@H]3CC[C@@H](O)[C@@H](C)N3)[C@@H]3CCCN3C2)CC[C@H]1O` [Compound 6, juliprosopine], in [4], the “Leishmania donovani Axenic Amastigotes IC50” value was 1.92 ± 0.19 mg/L and the IC90 was found to be 6.25 ± 0.47 mg/L (≈ 9.92 µM). Also, in [5], the IC50 is 3.43 ± 0.32 mg/L (≈ 5.44 µM) and the IC90 amounted to 7.89 ± 1.2 mg/L (≈ 12.5 µM). Besides, in data set [11], the “VERO IC50” value is 5 mg/L. Also, in [6], the “Leishmania donovani Promastigotes IC50” value came out at 0.29 ± 0.05 mg/L and the IC90 turned out to be 1.14 ± 0.21 mg/L (≈ 1.81 µM). The “P. falciparum W2 IC50” value in [12] is 0.38 ± 0.05 mg/L. For the same compound, the “P. falciparum D6 IC50” value in data set [13] is 0.22 ± 0.025 mg/L.
For `N=C(N)c1ccc(OCCCCCOc2ccc(C(=N)N)cc2)cc1` [Pentamidine, reference compound], in data set [8], the IC50 stood at 3 mg/L (≈ 8.81 µM). In data set [8] (amastigotes in THP1 macrophage cultures), the “Leishmania donovani Macrophage-Amastigotes IC50” value stood at 2.97 ± 0.44 mg/L. In data set [4], the “Leishmania donovani Axenic Amastigotes IC50” value was found to be 2.09 ± 0.37 mg/L and the IC90 was 14.7 ± 2.2 mg/L (≈ 43.2 µM). In data set [5] (PMA transformed THP1 cells), this compound showed an IC50 greater than 20 mg/L and an IC90 greater than 20 mg/L. Besides, in data set [6], the “Leishmania donovani Promastigotes IC50” value was 1.06 ± 0.32 mg/L and the IC90 stood at 3.86 ± 0.41 mg/L (≈ 11.3 µM).
Regarding `CCN(CC)CCCC(C)Nc1ccnc2cc(Cl)ccc12` (stereo not shown) [Chloroquine], the IC50 was 0.14 mg/L (≈ 0.438 µM) in data set [2] and 0.017 mg/L (≈ 0.0531 µM) in [3].
Take `C[C@@H]1N[C@H](CCCCCCCCCCc2cc(CCCCCCCCCC[C@@H]3CC[C@H](O)[C@@H](C)N3)c3[n+](c2)CCC3)CC[C@H]1O` [Compound 2, prosopilosidine]: the results for the IC50 in data set [8] and in data set [5] (PMA transformed THP1 cells) were 3.23 ± 0.54 mg/L and 9.49 ± 2.25 mg/L, respectively. Also, the figures for the IC90 in data set [4], in data set [5] (PMA transformed THP1 cells) and in data set [6] were 25.4 ± 5.3 mg/L, greater than 20 mg/L and 4.17 ± 0.54 mg/L, respectively. Further, the “VERO IC50” value in data set [11] was greater than 23.8 mg/L. The “P. falciparum W2 IC50” value in [12] was 0.095 ± 0.002 mg/L. Also, the “P. falciparum D6 IC50” value in [13] is 0.039 ± 0.002 mg/L.
A word on the MBC: it is the lowest tested concentration that kills the bacteria rather than only halting them. Consider `O=C(O)c1cn(C2CC2)c2cc(N3CCNCC3)c(F)cc2c1=O` [Ciprofloxacin, reference compound], for which the IC50 in data set [14] (ATCC23068, read-out: M. intracellulare IC50) was found to be 0.25 mg/L (≈ 0.754 µM); in data set [15] (read-out: MRSA IC50), 0.08 mg/L (≈ 0.241 µM); in data set [16] (ATCC29213, read-out: S. aureus IC50), 0.1 mg/L (≈ 0.302 µM). Also, the MBC was greater than 20 mg/L in [14] (ATCC23068, read-out: M. intracellulare MBC); 1 mg/L (≈ 3.02 µM) in [15] (read-out: MRSA MBC); greater than 20 mg/L in [16] (ATCC29213, read-out: S. aureus MBC). Also, the MIC came to 0.5 mg/L (≈ 1.51 µM) in data set [14] (ATCC23068, read-out: M. intracellulare MIC) and 0.25 mg/L (≈ 0.754 µM) in data set [15] (read-out: MRSA MIC).
With `C[C@@H]1N[C@H](CCCCCCCCCCc2cc(CCCCCCCCCC[C@H]3CC[C@@H](O)[C@@H](C)N3)c[n+]3c2CCC3)CC[C@H]1O` [Compound 5, isoprosopilosidine], the IC50 in data set [8] was determined as 5.87 ± 0.76 mg/L; in [5] (PMA transformed THP1 cells) it was 7.92 ± 1.22 mg/L. Also, the figures for the IC90 in [4], in data set [5] (PMA transformed THP1 cells) and in data set [6] were 24.8 ± 3.7 mg/L, 19 mg/L and 4.52 ± 0.74 mg/L, respectively.
